Only some compounds are listed: those with a hit (about 2.1% of all), similar ones and a draw of the others.
proKLK7 act: proKLK7 (human) activation, primary screen. purified proKLK7, EDANS-DABCYL substrate fluorescence; 100% is mature enzyme control, 0% vehicle. AID 652039. 370,000 tested, 0.9% active. activation, % at 7 µM. P49862;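 active = activation above the mean of all tested compounds plus 3 SD, computed per campaign excluding outliers beyond control limits, cut at about 13% in these data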
Target sequence (P49862 whole entry, looked up): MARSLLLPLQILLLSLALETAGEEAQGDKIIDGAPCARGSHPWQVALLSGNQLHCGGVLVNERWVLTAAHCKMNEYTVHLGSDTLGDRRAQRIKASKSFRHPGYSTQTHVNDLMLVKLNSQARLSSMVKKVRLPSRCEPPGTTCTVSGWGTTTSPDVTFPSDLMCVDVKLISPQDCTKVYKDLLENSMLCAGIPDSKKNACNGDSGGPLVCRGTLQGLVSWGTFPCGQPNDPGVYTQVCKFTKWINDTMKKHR
MEX-5 binding: C. elegans MEX-5 TCR-2 RNA binding activity; Q9XUB2; MEX-5/FITC-TCR2 RNA binding, fluorescence polarization; stronger effect = lower value; activity score (negative = inhibition of binding), % at 10 µM; 300,000 tested, 0.38% active; AID 1832;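 active = inhibition past about -25% in most replicates, and total fluorescence under double the plate's negative control median, limit read from the data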;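 note: 0% = DMSO and -100% = 5 µM competing unlabeled TCR2 RNA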
Target sequence (Q9XUB2 whole entry, looked up): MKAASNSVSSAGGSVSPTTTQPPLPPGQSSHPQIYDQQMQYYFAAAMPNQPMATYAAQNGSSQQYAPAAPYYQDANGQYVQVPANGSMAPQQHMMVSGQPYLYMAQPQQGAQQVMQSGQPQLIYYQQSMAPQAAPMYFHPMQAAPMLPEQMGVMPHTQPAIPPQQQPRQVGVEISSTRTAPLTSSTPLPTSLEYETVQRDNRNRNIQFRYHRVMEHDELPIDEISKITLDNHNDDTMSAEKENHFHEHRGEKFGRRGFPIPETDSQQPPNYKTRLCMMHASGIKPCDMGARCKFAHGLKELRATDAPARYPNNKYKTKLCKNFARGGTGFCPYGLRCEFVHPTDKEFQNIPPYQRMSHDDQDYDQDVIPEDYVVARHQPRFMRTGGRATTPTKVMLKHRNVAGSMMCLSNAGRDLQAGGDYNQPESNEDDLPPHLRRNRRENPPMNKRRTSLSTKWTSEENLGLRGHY
Runt-SMMHC FRET: blocks binding of human RUNX1 Runt domain to CBFb-SMMHC | Q01196+Q13951 | Cerulean-Runt/Venus-CBFb-SMMHC FRET ratio 530/480, 1 h | inhibition, % at 20 µM | 220,000 tested, 0.74% active | AID 1434;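 active = mean inhibition across duplicate retests at 20 µM reaching about 50%, limit read from the data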;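 note: 0% = DMSO wells and 100% = wells with excess untagged CBFb-SMMHC; inhibitors lower the FRET ratio by blocking Runt binding to CBFb-SMMHC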
RanGTP-Imp inh: disruptors of Ran-importin-beta complex formation – biochemical, FRET, CFP-Ran, YFP-importin-beta, homogeneous, primary screen; cell-free CFP-Ran/YFP-importin-beta FRET ratio; AID 2216; inhibition, % (no concentration beside the values); 300,000 tested, 1.1% active;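 active = more than half of the replicate wells show a fall in the fluorescence ratio signal beyond about 16%, limit read from the data, passing the limit was not always enough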;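 note: 0% = DMSO wells and 100% = Ran loaded with GDP instead of GTP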
Runt-CBFb FRET: Runt domain-CBFb interaction inhibition. Q01196+Q13951. Cerulean-Runt/Venus-CBFb FRET ratio 530/480, 1 h. inhibition, % at 20 µM. 220,000 tested, 0.46% active. AID 1496;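 active = inhibition over about 50% at 20 µM in the single-dose screen, limit read from the data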;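 note: 0% = DMSO wells and 100% = excess unlabeled CBFb competitor control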
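Schedule: protein complex preformed 1 h, compound exposure 1 h, room temperature, dark; test system: Cerulean-labeled Runt domain protein; amount: 100 nM per protein; buffer or medium: Tris 50 mM pH 7.5, KCl, K2SO4, 0.01% BSA; read-out: loss of energy transfer signal; detection: FRET fluorescence; controls: 5 µM unlabeled CBFb as full-inhibition high control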
KLK7 act conf: confirmation of human kallikrein-7 zymogen activators; shares compounds with proKLK7 act; purified proKLK7, EDANS-DABCYL substrate fluorescence; scaled: vehicle 0, mature enzyme 100; activation, % at 7 µM; 3,200 tested, 68% active; AID 686949;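 active = activation, as change over the incubation, above the mean of all tested compounds plus 3 SD, cut at about 13% in these data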
EDANS interfere: counter-screen for kallikrein-7 activators: EDANS-DABCYL optical interference | shares compounds with proKLK7 act | EDANS-DABCYL substrate fluorescence interference, no enzyme, 4 h; solvent 0%, active enzyme control 100% | activation, % at 7 µM | 3,200 tested, 80% active | AID 686952;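 active = activation above the all-compound mean plus 3 SD, ignoring values outside control-based bounds, cut at about 4.8% in these data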;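 note: value is the 4 h activation minus the activation read at time zero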
K7 EDANS ctr: counter-screen for kallikrein-7 activators: EDANS-DABCYL interference, dose response; AID 720493; EC50, µM; 250 tested, 20% active; shares compounds with proKLK7 act; EDANS-DABCYL peptide fluorescence interference, no enzyme;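 active = compounds that raise the fluorescence signal in this interference counterscreen, with EC50 at or below 10 µM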;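 note: intact quenched peptide substrate alone read at 355 nm excitation and 520 nm emission; signal is fluorescence gain from T0 to T4 after four hours at room temperature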
* marks the source's active call; other numbers are inactive results; ! = a repeat was not active.

How did CCN(CC)CCN(C(=O)c1ccc(Br)s1)c1nc2cc3c(cc2s1)OCCO3 do in these assays?
proKLK7 act: 0.0; MEX-5 binding: 2.7; Runt-SMMHC FRET: -2.8; RanGTP-Imp inh: 3.9; Runt-CBFb FRET: 0.4

What do the screens show for `Cc1cc2c(c(=O)n1CCc1ccccc1)C(C(C)C)C(C#N)=C(N)O2` (centres undefined)?
proKLK7 act: 0.0; MEX-5 binding: 1.3; Runt-SMMHC FRET: 5.6; RanGTP-Imp inh: -0.8; Runt-CBFb FRET: -0.4

What do the screens show for `Cc1ccc(/C=C2/NC(=O)N(Cc3ccccc3)C2=O)s1`?
proKLK7 act: 17.4*; MEX-5 binding: -20.1; Runt-SMMHC FRET: -14.8; RanGTP-Imp inh: 4.7; Runt-CBFb FRET: -0.4; KLK7 act conf: 5.3; EDANS interfere: -24.5

How did CCCCC1Cc2[nH]c(=S)[nH]c(=O)c2C(c2cccc3ccccc23)O1 (centres undefined) do in these assays?
proKLK7 act: -0.6

Results for CC(C)CNC(=O)OCc1cn(Cc2cc(F)ccc2F)nn1 ?
proKLK7 act: -0.1

What do the screens show for `Nc1c(S(=O)(=O)c2ccccc2)c2nc3ccccc3nc2n1/N=C/c1ccco1`?
proKLK7 act: -5.7; MEX-5 binding: 1.7; Runt-SMMHC FRET: 27.9; RanGTP-Imp inh: 0.4; Runt-CBFb FRET: 13.6

Results for Cc1ccc(-c2cn3nc(C)c(C)nc3n2)cc1 ?
proKLK7 act: 54.9*; Runt-SMMHC FRET: 62.6; RanGTP-Imp inh: -0.5; Runt-CBFb FRET: 12.6; KLK7 act conf: 58.9*; EDANS interfere: 55.8*

What do the screens show for `CCN(CC)CC(=O)Nc1ccc(-c2nc3cc(NC(=O)CN(CC)CC)ccc3o2)cc1`?
proKLK7 act: 2.2; MEX-5 binding: -0.4; Runt-SMMHC FRET: 2.6; RanGTP-Imp inh: inconclusive; Runt-CBFb FRET: 0.0

What do the screens show for `COc1cc2c(cc1OC)C(C)=NCC2`?
proKLK7 act: 115.3*; MEX-5 binding: -4.5; Runt-SMMHC FRET: -4.7; RanGTP-Imp inh: -3.3; Runt-CBFb FRET: -1.2; KLK7 act conf: 61.8*; EDANS interfere: 77.0*

What do the screens show for `CC(C)(C)OC(=O)N1CC=C2C(C#N)=C(N)C(C#N)(C#N)C(c3cccs3)C2C1` (centres undefined)?
proKLK7 act: 1.3; MEX-5 binding: -24.3; Runt-SMMHC FRET: -11.5; RanGTP-Imp inh: -3.2; Runt-CBFb FRET: -1.2

Results for CCOc1ccc(C2C3=C(CCCC3=O)Nc3nc(C(F)(F)F)nn32)cc1OC (centres undefined) ?
proKLK7 act: 44.3*; MEX-5 binding: -0.7; Runt-SMMHC FRET: 0.8; RanGTP-Imp inh: -1.7; Runt-CBFb FRET: -0.6; KLK7 act conf: 52.1*; EDANS interfere: 58.2*

What do the screens show for `CC1=C(C#N)C(c2cccnc2)C2=C(CCCC2=O)N1` (centres undefined)?
proKLK7 act: 16.6*; Runt-SMMHC FRET: 36.8; Runt-CBFb FRET: 14.4; KLK7 act conf: 50.7*; EDANS interfere: 63.6*

How did CCOC(=O)c1cc2c(=O)n3cccc(C)c3nc2n(CC2CCCO2)c1=NC(C)=O (centres undefined) do in these assays?
proKLK7 act: 15.0*!; MEX-5 binding: -2.9; RanGTP-Imp inh: 21.6*; KLK7 act conf: 6.1; EDANS interfere: 7.0*

How did CCOC(=O)NN1C(=O)c2ccccc2NC1c1cccs1 (centres undefined) do in these assays?
proKLK7 act: 13.9*; MEX-5 binding: 2.3; RanGTP-Imp inh: -1.1; KLK7 act conf: 16.5*; EDANS interfere: 14.8*

Results for O=C(COc1ccc2ccccc2c1)Nc1ccccc1C(=O)O ?
proKLK7 act: -0.8; MEX-5 binding: -0.7; RanGTP-Imp inh: -0.8

What do the screens show for `Cc1c(C)n(Cc2ccc(F)cc2)c2ccc(C(=O)NCCN3CCOCC3)cc12`?
proKLK7 act: 0.5; MEX-5 binding: -2.9; RanGTP-Imp inh: -2.0

How did Cc1cc(Cl)cc(C)c1OCC(=O)N1CCN(c2ncccn2)CC1 do in these assays?
proKLK7 act: -0.3

What do the screens show for `COc1ccccc1CNC(=O)NCCCN1CCN(c2ccc(F)cc2)CC1`?
proKLK7 act: -0.4

What do the screens show for `COc1ccccc1NC(=O)N(C)C[C@H]1OCc2cnnn2CCCC(=O)N([C@H](C)CO)C[C@H]1C`?
proKLK7 act: 1.1

Results for Cc1cccn2c(=O)c3cc(S(=O)(=O)c4ccc(Br)cc4)c(=N)n(C4CCCCC4)c3nc12 ?
proKLK7 act: -0.7; MEX-5 binding: -2.8; RanGTP-Imp inh: 0.8

What do the screens show for `CC(=O)Nc1c(-c2ccccc2)nc2ncccn12`?
proKLK7 act: 22.1*; MEX-5 binding: 0.2; Runt-SMMHC FRET: -1.9; RanGTP-Imp inh: 4.1; Runt-CBFb FRET: 2.0; KLK7 act conf: 60.1*; EDANS interfere: 57.1*

How did COc1ccc2cc(C3=CCCCC3)ncc2c1 do in these assays?
proKLK7 act: 19.4*; KLK7 act conf: 6.8; EDANS interfere: 5.3*

What do the screens show for `COc1cc2cc(CN(CCCN3CCOCC3)Cc3nnnn3Cc3ccccc3)c(=O)[nH]c2cc1OC`?
proKLK7 act: 15.4*; MEX-5 binding: 0.3; Runt-SMMHC FRET: -31.5; RanGTP-Imp inh: -5.5; Runt-CBFb FRET: -47.5; KLK7 act conf: -12.5; EDANS interfere: -8.0

What do the screens show for `COc1cc2c(cc1OC)-c1cc(OCc3cccnc3)nc(=O)n1CC2`?
proKLK7 act: 61.0*; Runt-SMMHC FRET: 1.7; Runt-CBFb FRET: 0.3; KLK7 act conf: 63.0*; EDANS interfere: 65.3*

What do the screens show for `CC(C)Nc1nc(-c2ccccc2CO)c2sccc2n1`?
proKLK7 act: 22.1*; KLK7 act conf: 16.9*; EDANS interfere: 10.9*; K7 EDANS ctr: >69.6

How did Cc1ccc2cc(CN(CCCN3CCOCC3)C(=O)NC3CCCCC3)c(=O)[nH]c2c1C do in these assays?
proKLK7 act: 0.2; MEX-5 binding: 0.6; RanGTP-Imp inh: -1.8

How did Cc1cccc(C)c1NC(=O)C(c1ccncc1)n1c(=O)c(-c2cc3ccccc3[nH]2)nc2ccccc21 (centres undefined) do in these assays?
proKLK7 act: -7.7

How did Nc1nc(N)c2c(ccc3nccc32)[nH]1 do in these assays?
proKLK7 act: 195.4*; MEX-5 binding: -4.4; Runt-SMMHC FRET: -1.2; RanGTP-Imp inh: 0.8; Runt-CBFb FRET: 0.7; KLK7 act conf: 76.3*; EDANS interfere: 80.7*

How did O=C(Nc1ccc(Cl)cc1)C1Cc2c(-c3ccccc3Oc3ccccc3)ccnc2O1 (centres undefined) do in these assays?
proKLK7 act: 0.7

What do the screens show for `CC1=C(C(=O)OCC2CCCO2)C(c2ccccc2)C2=C(CC(C)(C)CC2=O)N1` (centres undefined)?
proKLK7 act: 4.0; MEX-5 binding: 0.2; Runt-SMMHC FRET: 49.0; RanGTP-Imp inh: 2.1; Runt-CBFb FRET: 19.6

How did CN(C)C(=O)c1cccc(-c2cnc3c(NC=O)cc(-c4ccccc4Cl)cn23)c1 do in these assays?
proKLK7 act: 2.0

What do the screens show for `CCOc1ccccc1Oc1c(C)oc2c(CN3CCN(C)CC3)c(O)ccc2c1=O`?
proKLK7 act: 77.3*; Runt-SMMHC FRET: 1.6; Runt-CBFb FRET: -1.2; KLK7 act conf: 76.8*; EDANS interfere: 74.3*

Screening results as filed in PubChem.
